Values after ≈ are worked out from the molar mass of the structure shown.
Columns and labels:
[1] = system: Staphylococcus aureus; test: Antibacterial activity against Staphylococcus aureus ATCC 3556 after 14 to 16 hrs by broth dilution method; format: functional
[2] = system: Staphylococcus aureus; test: Antibacterial activity against Staphylococcus aureus N315 after 14 to 16 hrs by broth dilution method; format: functional
Outline: (§1)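 CLSI broth dilution in cation-adjusted Mueller-Hinton broth with serial twofold dilutions, with or without spermine or spermidine added. Overnight cultures were diluted in saline to OD600 0.1–0.12, and about 10^5 CFU were inoculated. Incubation was 14–16 h at 37°C. MIC was confirmed in three independent experiments. E. coli acrA mutants were tested with 1 mM spermine; P. aeruginosa isolates with 1 mM spermine or 20 mM spermidine.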

[3] = system: Staphylococcus aureus; test: Antibacterial activity against Staphylococcus aureus Mu50 after 14 to 16 hrs by broth dilution method; format: functional
[4] = system: Salmonella typhimurium; test: Antibacterial activity against Salmonella enterica serovar Typhimurium LT2 after 14 to 16 hrs by broth dilution method; format: functional, Salmonella enterica subsp. enterica serovar Typhimurium
[5] = system: Escherichia coli; test: Antibacterial activity against Escherichia coli K10 after 14 to 16 hrs by broth dilution method; format: functional
[6] = system: Escherichia coli; test: Antibacterial activity against Escherichia coli C921-61 after 14 to 16 hrs by broth dilution method; format: functional
[7] = system: Escherichia coli; test: Antibacterial activity against Escherichia coli K12 after 14 to 16 hrs by broth dilution method; format: functional
[8] = system: Escherichia coli; test: Antibacterial activity against Escherichia coli N818 delta acrA mutant assessed as inhibition of AcrAB efflux pump after 14 to 16 hrs by broth dilution method; format: functional; outline: as §1
[9] = system: Pseudomonas aeruginosa; test: Antibacterial activity against Pseudomonas aeruginosa T15464 after 14 to 16 hrs by broth dilution method; format: functional; outline: as §1
[10] = system: Escherichia coli; test: Antibacterial activity against Escherichia coli N43 acrA mutant assessed as inhibition of AcrAB efflux pump after 14 to 16 hrs by broth dilution method; format: functional; outline: as §1
[11] = system: Pseudomonas aeruginosa; test: Antibacterial activity against Pseudomonas aeruginosa M38100A after 14 to 16 hrs by broth dilution method; format: functional
[12] = system: Pseudomonas aeruginosa; test: Antibacterial activity against Pseudomonas aeruginosa T2095 after 14 to 16 hrs by broth dilution method; format: functional
[13] = system: Pseudomonas aeruginosa; test: Antibacterial activity against Pseudomonas aeruginosa F66336 after 14 to 16 hrs by broth dilution method; format: functional
[14] = system: Escherichia coli; test: Antibacterial activity against Escherichia coli W4573 assessed as inhibition of AcrAB efflux pump after 14 to 16 hrs by broth dilution method; format: functional
[15] = system: Pseudomonas aeruginosa; test: Antibacterial activity against Pseudomonas aeruginosa PAO1 after 14 to 16 hrs by broth dilution method; format: functional
[16] = system: Pseudomonas aeruginosa; test: Antibacterial activity against Pseudomonas aeruginosa F4980 after 14 to 16 hrs by broth dilution method; format: functional; outline: as §1
[17] = system: Pseudomonas aeruginosa; test: Antibacterial activity against Pseudomonas aeruginosa H4563 after 14 to 16 hrs by broth dilution method; format: functional
[18] = system: Pseudomonas aeruginosa; test: Antibacterial activity against Pseudomonas aeruginosa M22152 after 14 to 16 hrs by broth dilution method; format: functional; outline: as §1
[19] = system: Pseudomonas aeruginosa; test: Antibacterial activity against Pseudomonas aeruginosa M38100B after 14 to 16 hrs by broth dilution method; format: functional
[20] = system: Pseudomonas aeruginosa; test: Antibacterial activity against Pseudomonas aeruginosa T6268 after 14 to 16 hrs by broth dilution method; format: functional
[21] = system: Pseudomonas aeruginosa; test: Antibacterial activity against Pseudomonas aeruginosa DK101 containing pAU48 expressing oprD after 14 to 16 hrs by broth dilution method; format: functional
[22] = system: Pseudomonas aeruginosa; test: Antibacterial activity against streptomycin and gentamycin-resistant Pseudomonas aeruginosa DK101 containing oprD mutant after 14 to 16 hrs by broth dilution method; format: functional; outline: as §1
[23] = system: Pseudomonas aeruginosa; test: Antibacterial activity against streptomycin-resistant Pseudomonas aeruginosa DK100 after 14 to 16 hrs by broth dilution method; format: functional; outline: as §1
[24] = system: Pseudomonas aeruginosa; test: Antibacterial activity against Pseudomonas aeruginosa M37310 after 14 to 16 hrs by broth dilution method; format: functional
[25] = system: Pseudomonas aeruginosa; test: Antibacterial activity against Pseudomonas aeruginosa T5177 after 14 to 16 hrs by broth dilution method; format: functional; outline: as §1

Row | Molecule | MIC [1] | MIC [2] | MIC [3] | MIC [4] | MIC [5] | MIC [6] | MIC [7] | further results
1 | CC1(C)S[C@@H]2[C@H](NC(=O)[C@H](N)c3ccc(O)cc3)C(=O)N2[C@H]1C(=O)O [AMOXICILLIN] | 1 µg/mL | 16 µg/mL | 16 µg/mL |  |  |  |  | 
2 | CC1(C)S[C@@H]2[C@H](NC(=O)[C@H](N)c3ccccc3)C(=O)N2[C@H]1C(=O)O [AMPICILLIN] | 2 µg/mL | 128 µg/mL | 64 µg/mL | 4 µg/mL | 8 µg/mL | 4 µg/mL | 4 µg/mL | 
3 | CC1(C)S[C@@H]2[C@H](NC(=O)[C@H](NC(=O)N3CCNC3=O)c3ccccc3)C(=O)N2[C@H]1C(=O)O [AZLOCILLIN] | 0.5 µg/mL | 16 µg/mL | 16 µg/mL | 16 µg/mL | 16 µg/mL | 8 µg/mL | 16 µg/mL | 
4 | CCN1CCN(C(=O)N[C@@H](C(=O)N[C@@H]2C(=O)N3C(C(=O)O)=C(CSc4nnnn4C)CS[C@H]23)c2ccc(O)cc2)C(=O)C1=O [CEFOPERAZONE] | 1 µg/mL | 4 µg/mL | > 1020 µg/mL |  |  |  |  | 
5 | CO/N=C(\C(=O)N[C@@H]1C(=O)N2C(C(=O)O)=C(COC(C)=O)CS[C@H]12)c1csc(N)n1 [CEFOTAXIME] | 0.5 µg/mL | 2 µg/mL | > 1020 µg/mL |  |  |  |  | 
6 | CC(C)(O/N=C(\C(=O)N[C@@H]1C(=O)N2C(C(=O)[O-])=C(C[n+]3ccccc3)CS[C@H]12)c1csc(N)n1)C(=O)O [CEFTAZIDIME] | 8 µg/mL | 32 µg/mL | 512 µg/mL |  |  |  |  | 
7 | CO/N=C(\C(=O)N[C@@H]1C(=O)N2C(C(=O)O)=C(CSc3nc(=O)c(O)nn3C)CS[C@H]12)c1csc(N)n1 [CEFTRIAXONE] | 2 µg/mL | 4 µg/mL | > 1020 µg/mL |  |  |  |  | 
8 | O=C(Cc1cccs1)N[C@@H]1C(=O)N2C(C(=O)[O-])=C(C[n+]3ccccc3)CS[C@H]12 [CEPHALORIDINE] | < 0.06 µg/mL | 1 µg/mL | 16 µg/mL | 0.015 µg/mL | 8 µg/mL | 4 µg/mL | 4 µg/mL | 
9 | CC(=O)OCC1=C(C(=O)O)N2C(=O)[C@@H](NC(=O)Cc3cccs3)[C@H]2SC1 [CEPHALOTHIN] | 0.5 µg/mL | 1 µg/mL | 64 µg/mL |  |  |  |  | 
10 | O=C(N[C@H](CO)[C@H](O)c1ccc([N+](=O)[O-])cc1)C(Cl)Cl [CHLORAMPHENICOL] | 8 µg/mL | 8 µg/mL | 8 µg/mL | 2 µg/mL |  | 4 µg/mL | 32 µg/mL | MIC [8]: 2 µg/mL (≈ 6.19 µM); MIC [9]: 32 µg/mL (≈ 99 µM); MIC [10]: 2 µg/mL (≈ 6.19 µM); MIC [11]: 4 µg/mL (≈ 12.4 µM); MIC [12]: 32 µg/mL (≈ 99 µM); MIC [13]: 8 µg/mL (≈ 24.8 µM); MIC [14]: 8 µg/mL (≈ 24.8 µM); MIC [15]: 128 µg/mL (≈ 396 µM); MIC [16]: 32 µg/mL (≈ 99 µM)
11 | O=C(O)c1cn(C2CC2)c2cc(N3CCNCC3)c(F)cc2c1=O [CIPROFLOXACIN] | 0.25 µg/mL | 1 µg/mL | 64 µg/mL | ≤ 0.03 µg/mL | ≤ 0.03 µg/mL | ≤ 0.03 µg/mL | ≤ 0.03 µg/mL | MIC [17]: 128 µg/mL (≈ 386 µM); MIC [18]: 4 µg/mL (≈ 12.1 µM); MIC [19]: 32 µg/mL (≈ 96.6 µM); MIC [20]: 4 µg/mL (≈ 12.1 µM); MIC [16]: 4 µg/mL (≈ 12.1 µM)
12 | Cc1onc(-c2ccccc2Cl)c1C(=O)N[C@@H]1C(=O)N2[C@@H]1SC(C)(C)[C@@H]2C(=O)O [CLOXACILLIN] | 0.12 µg/mL | 8 µg/mL | ≥ 512 µg/mL |  |  |  |  | 
13 | CC[C@H]1OC(=O)[C@H](C)[C@@H](O[C@H]2C[C@@](C)(OC)[C@@H](O)[C@H](C)O2)[C@H](C)[C@@H](O[C@@H]2O[C@H](C)C[C@H](N(C)C)[C@H]2O)[C@](C)(O)C[C@@H](C)C(=O)[C@H](C)[C@@H](O)[C@]1(C)O [ERYTHROMYCIN] |  |  |  | 64 µg/mL | 64 µg/mL | 64 µg/mL | 64 µg/mL | 
14 | CC(=O)O[C@H]1C[C@@]2(C)[C@@H](C[C@@H](O)[C@H]3[C@@]4(C)CC[C@@H](O)[C@@H](C)[C@@H]4CC[C@@]32C)/C1=C(\CCC=C(C)C)C(=O)O [FUSIDIC ACID] |  |  |  | > 1020 µg/mL | > 1020 µg/mL | 1020 µg/mL | 1020 µg/mL | 
15 | C[C@@H](O)[C@H]1C(=O)N2C(C(=O)O)=C(SCCNC=N)C[C@H]12 [IMIPENEM ANHYDROUS] |  |  |  |  |  |  |  | MIC [21]: 0.5 µg/mL (≈ 1.67 µM); MIC [22]: 32 µg/mL (≈ 107 µM); MIC [23]: 4 µg/mL (≈ 13.4 µM)
16 | NC[C@H]1O[C@H](O[C@H]2[C@H](O)[C@@H](O[C@H]3O[C@H](CO)[C@@H](O)[C@H](N)[C@H]3O)[C@H](N)C[C@@H]2N)[C@H](O)[C@@H](O)[C@@H]1O [KANAMYCIN] |  |  |  | 4 µg/mL | 2 µg/mL | 4 µg/mL | 4 µg/mL | 
17 | CO[C@@H]1[C@@H](OC(N)=O)[C@@H](O)[C@H](Oc2ccc3c(O)c(NC(=O)c4ccc(O)c(CC=C(C)C)c4)c(=O)oc3c2C)OC1(C)C [NOVOBIOCIN] |  |  |  | > 1020 µg/mL | > 1020 µg/mL | 512 µg/mL | > 1020 µg/mL | 
18 | CC1(C)S[C@@H]2[C@H](NC(=O)Cc3ccccc3)C(=O)N2[C@H]1C(=O)O [PENICILLIN G] | ≤ 0.06 µg/mL | 32 µg/mL | 32 µg/mL | 16 µg/mL | 64 µg/mL |  | 64 µg/mL | 
19 | CCN1CCN(C(=O)N[C@@H](C(=O)N[C@@H]2C(=O)N3[C@@H]2SC(C)(C)[C@@H]3C(=O)O)c2ccccc2)C(=O)C1=O [PIPERACILLIN] | 0.5 µg/mL | 32 µg/mL | 128 µg/mL | 4 µg/mL | 2 µg/mL | 2 µg/mL | 2 µg/mL | 
20 | CN[C@@H]1[C@H](O)[C@H](NC)[C@H]2O[C@@]3(O)C(=O)C[C@@H](C)O[C@H]3O[C@@H]2[C@H]1O [SPECTINOMYCIN] |  |  |  | 32 µg/mL | 16 µg/mL | 16 µg/mL | 16 µg/mL | 
21 | NCCCNCCCCNCCCN [SPERMINE] | 4 mM | 4 mM | 4 mM | 2 mM | 1 mM | > 16 mM | > 16 mM | 
22 | CN(C)[C@@H]1C(O)=C(C(N)=O)C(=O)[C@@]2(O)C(O)=C3C(=O)c4c(O)cccc4[C@@](C)(O)[C@H]3C[C@@H]12 [TETRACYCLINE] | 0.12 µg/mL | 0.12 µg/mL | 32 µg/mL | 2 µg/mL | 8 µg/mL | 2 µg/mL | 8 µg/mL | MIC [8]: 0.5 µg/mL (≈ 1.13 µM); MIC [10]: 0.5 µg/mL (≈ 1.13 µM); MIC [14]: 2 µg/mL (≈ 4.5 µM)
23 | CC1(C)S[C@@H]2[C@H](NC(=O)[C@H](C(=O)O)c3ccsc3)C(=O)N2[C@H]1C(=O)O [TICARCILLIN] | 1 µg/mL | 32 µg/mL | 512 µg/mL | 4 µg/mL | 8 µg/mL | 4 µg/mL | 8 µg/mL | 
24 | POLYMYXIN B | 64 µg/mL | 64 µg/mL | 128 µg/mL |  | 0.5 µg/mL | 0.5 µg/mL | 0.25 µg/mL | MIC [9]: 0.5 µg/mL; MIC [21]: 0.5 µg/mL; MIC [22]: 0.5 µg/mL; MIC [17]: 0.125 µg/mL; MIC ([4]; Salmonella enterica subsp. enterica serovar Typhimurium): 0.5 µg/mL; MIC [24]: 0.125 µg/mL; MIC [11]: < 0.06 µg/mL; MIC [23]: 0.5 µg/mL; MIC [12]: 0.125 µg/mL; MIC [13]: 0.125 µg/mL; MIC [25]: 0.5 µg/mL; MIC [15]: 1 µg/mL; MIC [18]: 0.5 µg/mL; MIC [19]: 16 µg/mL; MIC [20]: 1 µg/mL; MIC [16]: 0.25 µg/mL

— ChEMBL document CHEMBL1145495, “Polyamine effects on antibiotic susceptibility in bacteria” (2007)
